A selection: hits, their analogues and other compounds. The true share with any hit is near 2.9%.
CAL PDZ FP-1: CAL PDZ (human) peptide binding inhibition; AID 602252; inhibition, % at 24.9 µM; purified CAL PDZ, TMR-peptide fluorescence polarization, 1 h; hit rate 0.92% among 300,000; Q9HD26;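 active = mean inhibition of at least 30% with at least half of replicates also reaching 30%; inconclusive = no clear call, values can overlap the other calls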
SIRT5 inh: blocks human SIRT5 desuccinylation of peptide | hit rate 1.1% among 330,000 | inhibition, % at 15 µM | AID 652115 | Purified SirT5, succinyl-peptide AMC, trypsin-coupled fluorescence | Q9NXA8; in the data active = inhibition above about 15%; inconclusive = no clear call, values can overlap the other calls
Target sequence (Q9NXA8 whole entry, looked up): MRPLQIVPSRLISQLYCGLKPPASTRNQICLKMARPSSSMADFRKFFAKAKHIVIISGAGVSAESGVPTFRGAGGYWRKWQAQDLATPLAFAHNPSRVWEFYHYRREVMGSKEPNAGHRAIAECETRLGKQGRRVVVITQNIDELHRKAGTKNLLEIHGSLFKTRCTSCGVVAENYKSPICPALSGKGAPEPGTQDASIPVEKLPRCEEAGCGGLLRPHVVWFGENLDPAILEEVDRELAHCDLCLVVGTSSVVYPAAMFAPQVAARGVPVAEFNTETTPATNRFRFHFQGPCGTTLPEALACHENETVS
S100A4 inh HTS: blocks human S100A4 binding to myosin IIA peptide; P26447; S100A4/TAMRA-MyoIIA peptide fluorescence polarization; inhibition, % at 10.7 µM; hit rate 0.14% among 360,000;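 active = mean inhibition of at least 70% across replicates, with every replicate also reaching that level; inconclusive = mean inhibition reaches 70% but some replicates fall short; inactive = mean inhibition below 70%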
Target sequence (P26447 whole entry, looked up): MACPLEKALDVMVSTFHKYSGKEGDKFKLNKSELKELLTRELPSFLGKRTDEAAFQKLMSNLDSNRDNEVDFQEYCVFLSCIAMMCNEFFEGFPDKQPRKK
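Material: human S100A4 monomer with TAMRA-labelled myosin IIA peptide; buffer or medium: HEPES pH 7.2 with CaCl2, KCl, NaCl, DTT, Triton; compound dosing: one concentration per compound; schedule: 5 min incubation before reading; benchmarks: neutral control DMSO, positive control TFP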
CAL PDZ FP-2: blocks peptide binding to human CAL PDZ domain. AID 504414. Q9HD26. hit rate 0.02% among 330,000. inhibition, % at 20 µM. purified CAL PDZ, TMR-peptide fluorescence polarization, 1 h;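 active = highest replicate inhibition of at least 40%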
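Test system: purified CerCALP PDZ construct; Compound dosing: one concentration, 20 µM compound; Also added: TMR-labelled reporter peptide T*-PRC34 bound in PDZ groove; Read-out: inhibition from polarization loss; Controls: unlabelled peptide and DMSO controls; Signal: FP readout, S and P plane fluorescence; Incubation: 1 h at RT.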
ERAP1 HTS inh: ERAP1 (human) enzyme inhibition | Q9NZ08 | recombinant ERAP1, Leu-AMC fluorescence, 60 min | inhibition, % at 10.7 µM | hit rate 0.15% among 340,000;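 active = mean replicate inhibition of at least 30%, or all replicates individually reaching that 30% level; inactive = mean below 30% and not every replicate reaching it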
DENV2 CPE: inhibitors of DENV2 cytopathic effect. AID 651640. hit rate 1.7% among 350,000. CPE inhibition, % at 9.99 µM. DENV2-infected cells, cytopathic effect rescue, plate reader; in the data active = CPE inhibition above about 20%, passing the limit was not always enough; inconclusive = no clear call, values can overlap the other calls; tested in BHK-21 cells
Numbers stand for hits; – = inactive; ? = inconclusive; · = not tested or not shown; ! = a repeat was not active.

SMILES | CAL PDZ FP-1 | SIRT5 inh | S100A4 inh HTS | CAL PDZ FP-2 | ERAP1 HTS inh | DENV2 CPE
CC(C)NC(=O)N(C)C[C@H]1OCc2cn(nn2)CCCC(=O)N([C@@H](C)CO)C[C@@H]1C | · | – | – | · | – | 32
COC(=O)[C@@H]1[C@@H](CO)[C@@H]2Cn3c(ccc(-c4ccncc4)c3=O)[C@@H]2N1Cc1ccccc1F | · | – | – | · | – | –
Nc1nc(CSc2ccc(Cl)cc2)nc(N2CCCCC2)n1 | – | 18 | – | – | – | –
COc1ccc2c3c([nH]c2c1)[C@H](CO)N(C(=O)C1CCCCC1)CC31CCN(C(=O)NC(C)C)CC1 | · | – | – | · | – | 29
C[C@H]1CCCCO[C@H](CN(C)C(=O)NC2CCCCC2)[C@@H](C)CN([C@@H](C)CO)C(=O)c2cc(NC(=O)Nc3ccc(F)cc3)ccc2O1 | · | · | – | · | – | 32
O=C(c1cccc(F)c1)N1C[C@@H]2[C@H](c3ccccc31)[C@H](CO)N2C(=O)C1CC1 | · | – | – | · | – | 31.6
COCCCN1C(=O)C(CC(=O)NC(c2ccccc2)c2ccccc2)CC(C(=O)N(C(C)C)C(C)C)=C1C (centres undefined) | · | – | – | · | – | 56.8
COc1ccccc1NC(=O)N1CC(=O)N2[C@@H](CO)[C@H](c3ccc(C#Cc4ccc(F)cc4)cc3)[C@@H]2C1 | · | – | – | · | – | 33
C=CCC1Cc2c(Br)cccc2C(CC=C)N1 (centres undefined) | · | – | – | – | – | –
COc1ccc(NC(=O)N(C)C[C@H]2OCCCC[C@@H](C)Oc3ccc(NC(=O)Nc4ccc5c(c4)OCO5)cc3C(=O)N([C@@H](C)CO)C[C@H]2C)cc1 | · | – | – | · | – | 70
C[C@H]1CN([C@@H](C)CO)C(=O)c2cccc(NC(=O)NC3CCCCC3)c2O[C@H]1CN(C)Cc1ccc(C(=O)O)cc1 | · | – | – | · | – | –
CC(C)CC#Cc1ccc2c(c1)O[C@@H](CN(C)C(=O)c1cnccn1)[C@@H](C)CN([C@@H](C)CO)S2(=O)=O | · | – | – | · | – | 36.4
CCCNC(=O)[C@H]1[C@H](CO)[C@H]2Cn3c(ccc(-c4ccc(F)cc4)c3=O)[C@H]2N1CCC | · | – | – | · | – | –
O=C1OC2(CCCCC2)OC(=O)C1=CNc1nccs1 | – | · | · | – | · | ·
COc1ccc(/C=C/C(=O)NCCOc2ccccc2OC)cc1 | – | · | · | – | · | ·
CCS(=O)(=O)NCC[C@H]1CC[C@@H](NC(=O)C2CCCC2)[C@H](CO)O1 | · | – | – | · | – | –
C[C@@H]1CN([C@@H](C)CO)C(=O)c2cc(NS(=O)(=O)c3ccc(Cl)cc3)ccc2O[C@@H](C)CCCCO[C@H]1CN(C)C | · | – | – | · | – | –
CCCCN(C(=O)c1ccc([N+](=O)[O-])o1)c1c(N)n(CC(C)C)c(=O)[nH]c1=O | – | – | – | – | 87 | –
O=C(C[C@H]1CC[C@@H]2[C@H](COC[C@@H](O)CN2S(=O)(=O)c2ccccc2)O1)NCC1CCCCC1 | · | 100 | – | · | – | –
CC12CCCC(C(C#N)C(N)=O)(C1)NC(=O)C2C#N (centres undefined) | – | 20 | – | – | – | –
CN1CCN(C(=O)[C@H]2[C@H](CO)[C@H]3Cn4c(cccc4=O)[C@@H]2N3Cc2ccncc2)CC1 | · | – | – | · | – | –
CC[C@H](C)C(C(=O)N1CCN(C(=O)OC(C)(C)C)CC1)n1cc(C(CC(C)C)NC(=O)OC(C)(C)C)nn1 (some centres undefined) | – | · | – | – | · | 32
CCCNC(=O)C[C@@H]1CC[C@@H]2[C@H](COC[C@H](O)CN2C(=O)CC)O1 | · | – | – | · | – | –
COc1ccc(S(=O)(=O)N(C)C[C@H]2Oc3ccc(NC(=O)CCCN(C)C)cc3CC(=O)N([C@H](C)CO)C[C@H]2C)cc1 | · | · | – | · | – | 28.8
Cc1cc(C)n(-c2ccc(C(=O)OCn3nnc4ccccc4c3=O)cc2)n1 | – | – | – | · | – | ·
SMILES | CAL PDZ FP-1 | SIRT5 inh | S100A4 inh HTS | CAL PDZ FP-2 | ERAP1 HTS inh | DENV2 CPE
O=C(CN1C(=O)c2ccccc2C1=O)N1CCN(c2ccccc2)CC1 | 40 | · | · | – | · | ·
C[C@H]1CN([C@@H](C)CO)C(=O)c2cc(-c3ccncc3)cnc2O[C@H]1CN(C)C(=O)Nc1ccc2c(c1)OCO2 | · | – | – | · | – | –
N#Cc1cccc(-c2ccc3c(c2)[C@@H]2[C@@H](CCN2S(=O)(=O)c2ccccc2F)[C@H](CO)N3)c1 | · | – | – | · | – | –
Cc1ccc(S(=O)(=O)N(C)C[C@H]2OCCCC[C@H](C)Oc3ccc(NC(=O)NC(C)C)cc3C(=O)N([C@@H](C)CO)C[C@@H]2C)cc1 | · | – | – | · | – | –
CN(C)C(=O)[C@H]1[C@H](CO)[C@H]2Cn3c(ccc(-c4ccccc4F)c3=O)[C@@H]1N2C(=O)c1ccccc1 | · | – | – | · | – | –
COCC(=O)NC[C@@H]1[C@@H](c2ccc(-c3ccccc3)cc2)[C@H](CO)N1C(C)=O | · | – | – | · | – | 41
CC1(C)C(=O)OC(C(=O)c2ccccc2)C(C)(C)C1=O (centres undefined) | – | · | · | – | · | ·
Cc1noc(C)c1S(=O)(=O)Nc1ccc2c(c1)C(=O)N([C@@H](C)CO)C[C@@H](C)[C@@H](CN(C)C(=O)Nc1ccccc1)OCCCC[C@@H](C)O2 | · | – | – | · | – | 95.5
N#Cc1cccc(-c2ccc([C@@H]3[C@H](CO)N4CCCCN(C(=O)Nc5cccc(F)c5)C[C@@H]34)cc2)c1 | · | – | – | · | – | –
CO[C@H]1CN(C)C(=O)c2ccc(NC(=O)c3cccc(F)c3)cc2OC[C@H](C)NC[C@@H]1C | · | – | – | · | – | –
C[C@@H]1CN([C@@H](C)CO)C(=O)c2cc(/C=C/c3ccccc3)cnc2O[C@@H]1CN(C)S(=O)(=O)c1ccc(F)cc1 | · | 32! | – | · | – | –
COc1ccc(NC(=O)Nc2ccc3c(c2)C(=O)N([C@H](C)CO)C[C@@H](C)[C@@H](CN(C)S(=O)(=O)c2ccc(Cl)cc2)OCCCC[C@H](C)O3)cc1 | · | – | – | · | – | 40
COCC#Cc1cnc2c(c1)C(=O)N([C@H](C)CO)C[C@@H](C)[C@H](CN(C)C(=O)NC1CCCC1)O2 | · | – | – | · | – | –
O=C(N[C@H]1CC[C@H](CC(=O)N2CCCCC2)O[C@H]1CO)c1ccc2c(c1)OCO2 | · | – | – | · | – | –
C[C@H](CO)N1C[C@H](C)[C@@H](CN(C)Cc2ccc(C(=O)O)cc2)Oc2cc(/C=C/c3ccccc3)ccc2S1(=O)=O | · | 104 | – | · | – | –
Cn1nc(C(=O)Oc2cc(=O)n(C)c3ccccc23)c2ccccc2c1=O | 36 | – | – | – | – | –
O=C(Nc1ccccc1)/C(=C/c1ccc(O)cc1)NC(=O)c1ccco1 | · | 30 | – | – | – | –
O=C(CC1CC1)N1CC2(C1)[C@H](c1ccccc1)[C@H](CO)N2Cc1ccccn1 | · | – | – | · | · | 22.7
C[C@@H]1CN([C@H](C)CO)C(=O)Cc2cc(NC(=O)Cn3cnnn3)ccc2O[C@H]1CN(C)C(=O)Nc1ccc2c(c1)OCO2 | · | – | – | · | – | –
CCOC(=O)N1CCN(S(=O)(=O)c2c(C)nc3scc(C)n3c2=O)CC1 | – | 31.0 | – | – | – | –
C[C@H](CO)N1C[C@H](C)[C@H](CN(C)S(=O)(=O)c2ccc(F)cc2)OCCCC[C@H](C)Oc2ccc(NC(=O)Nc3cccc4ccccc34)cc2C1=O | · | – | – | · | – | –
CO[C@@H]1CN(C)C(=O)c2cc(NS(C)(=O)=O)ccc2OC[C@@H](C)N(C(=O)CN(C)C)C[C@@H]1C | · | – | – | · | – | 21
COc1ccc(C(C)=O)cc1Cn1c(C)c(C(=O)NCC(C)C)sc1=O | · | · | – | · | · | –
